Reference: publication PMC6645225 (ACS Omega, 2018)
Entries after “also recorded” stand apart in the source; their conditions may differ.

What was measured:
CYP1A1 [1] = molecular target: T1, CYP1A1 (Homo sapiens, UniProt P04798); test: CYP1A1 inhibition in live HEK293 cells overexpressing CYP1A1; format: cell-based; conditions: for selectivity for CYP1A1 over CYP1B1: ratio of live cell IC50 values CYP1B1/CYP1A1; for inhibition at 10 µM: human, live HEK293 cells overexpressing CYP1A1, % inhibition of CYP1A1 at 10 μM (Mean ± SD) HEK293 cells, HEK293 cells overexpressing CYP1A1
T1 sequence (P04798 1-512): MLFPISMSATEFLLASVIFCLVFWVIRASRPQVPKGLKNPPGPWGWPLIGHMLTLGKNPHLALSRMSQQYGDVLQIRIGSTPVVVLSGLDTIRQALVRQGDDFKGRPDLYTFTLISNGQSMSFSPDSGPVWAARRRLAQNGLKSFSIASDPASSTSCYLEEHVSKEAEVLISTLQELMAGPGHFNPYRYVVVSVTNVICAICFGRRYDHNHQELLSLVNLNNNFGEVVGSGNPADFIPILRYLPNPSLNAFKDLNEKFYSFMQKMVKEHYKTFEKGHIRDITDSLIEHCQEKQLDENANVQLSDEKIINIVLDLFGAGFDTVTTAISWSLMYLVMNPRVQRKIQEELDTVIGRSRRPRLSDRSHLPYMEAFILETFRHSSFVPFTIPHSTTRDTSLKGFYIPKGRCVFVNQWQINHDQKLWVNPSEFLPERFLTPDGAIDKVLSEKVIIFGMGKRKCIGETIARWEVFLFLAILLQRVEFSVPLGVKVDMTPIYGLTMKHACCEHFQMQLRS

CYP1A2 [2] = molecular target: T2, CYP1A2 (Homo sapiens, UniProt P05177); test: CYP1A2 inhibition in live human HEK293 cells; format: cell-based
T2 sequence (P05177 1-516): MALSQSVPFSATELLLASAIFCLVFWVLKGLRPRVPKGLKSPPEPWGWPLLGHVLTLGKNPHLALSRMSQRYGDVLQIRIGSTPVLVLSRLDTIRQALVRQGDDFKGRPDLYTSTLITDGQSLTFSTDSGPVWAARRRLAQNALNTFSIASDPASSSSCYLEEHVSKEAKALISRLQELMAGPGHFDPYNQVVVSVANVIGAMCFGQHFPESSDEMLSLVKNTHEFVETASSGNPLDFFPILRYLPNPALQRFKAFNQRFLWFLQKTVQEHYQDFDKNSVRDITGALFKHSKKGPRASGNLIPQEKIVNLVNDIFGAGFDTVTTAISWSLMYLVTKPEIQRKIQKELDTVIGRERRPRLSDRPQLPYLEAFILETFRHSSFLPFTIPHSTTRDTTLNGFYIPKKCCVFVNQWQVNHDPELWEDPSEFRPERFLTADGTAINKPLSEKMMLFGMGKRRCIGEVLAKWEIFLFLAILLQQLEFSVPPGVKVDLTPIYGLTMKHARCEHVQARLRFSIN
How it was run: (§1)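 Live recombinant HEK293 cells, each expressing a single human CYP isoform. IC50 from a four-parameter variable-slope sigmoidal (Hill) fit of uninhibited fraction against inhibitor concentration.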

CYP1B1 [3] = molecular target: T3, CYP1B1 (Homo sapiens, UniProt Q16678); test: CYP1B1 inhibition in live human HEK293 cells; format: cell-based
T3 sequence (Q16678 1-543): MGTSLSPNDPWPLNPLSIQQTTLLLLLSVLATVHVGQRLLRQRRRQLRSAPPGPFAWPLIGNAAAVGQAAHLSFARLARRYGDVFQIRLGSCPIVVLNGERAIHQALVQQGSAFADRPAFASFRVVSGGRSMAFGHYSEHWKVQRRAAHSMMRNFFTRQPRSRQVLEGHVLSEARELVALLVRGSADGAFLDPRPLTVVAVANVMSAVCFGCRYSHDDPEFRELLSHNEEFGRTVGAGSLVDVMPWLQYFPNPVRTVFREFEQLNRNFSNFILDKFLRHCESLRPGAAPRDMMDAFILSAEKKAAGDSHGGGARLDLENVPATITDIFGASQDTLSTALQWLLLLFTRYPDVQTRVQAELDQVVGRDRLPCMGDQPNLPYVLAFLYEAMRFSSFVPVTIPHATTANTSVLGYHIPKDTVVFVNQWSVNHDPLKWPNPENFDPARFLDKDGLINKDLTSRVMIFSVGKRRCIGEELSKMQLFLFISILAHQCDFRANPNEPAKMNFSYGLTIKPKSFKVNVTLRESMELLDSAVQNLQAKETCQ
How it was run: as §1

CYP2D6 = CYP2D6 (Homo sapiens, UniProt P10635); test: CYP2D6 inhibition in live human HEK293 cells; format: cell-based
Chain of CYP2D6 (P10635 whole entry): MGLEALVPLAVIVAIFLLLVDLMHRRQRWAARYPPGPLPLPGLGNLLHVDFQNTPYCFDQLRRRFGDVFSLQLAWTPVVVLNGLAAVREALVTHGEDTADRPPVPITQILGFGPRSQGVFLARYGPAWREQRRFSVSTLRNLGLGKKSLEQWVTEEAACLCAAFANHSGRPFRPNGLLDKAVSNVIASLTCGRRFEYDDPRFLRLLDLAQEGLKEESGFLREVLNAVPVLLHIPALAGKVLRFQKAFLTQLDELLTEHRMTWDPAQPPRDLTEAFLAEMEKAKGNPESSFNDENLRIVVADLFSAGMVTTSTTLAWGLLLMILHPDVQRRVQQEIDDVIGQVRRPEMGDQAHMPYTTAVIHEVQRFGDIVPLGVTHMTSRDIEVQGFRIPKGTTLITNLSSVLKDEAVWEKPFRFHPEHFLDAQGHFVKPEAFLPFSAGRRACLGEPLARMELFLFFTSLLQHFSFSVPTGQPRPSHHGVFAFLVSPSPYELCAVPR
How it was run: as §1

CYP3A4 = CYP3A4 (Homo sapiens, UniProt P08684); test: CYP3A4 inhibition in live human HEK293 cells; format: cell-based
Chain of CYP3A4 (P08684 whole entry): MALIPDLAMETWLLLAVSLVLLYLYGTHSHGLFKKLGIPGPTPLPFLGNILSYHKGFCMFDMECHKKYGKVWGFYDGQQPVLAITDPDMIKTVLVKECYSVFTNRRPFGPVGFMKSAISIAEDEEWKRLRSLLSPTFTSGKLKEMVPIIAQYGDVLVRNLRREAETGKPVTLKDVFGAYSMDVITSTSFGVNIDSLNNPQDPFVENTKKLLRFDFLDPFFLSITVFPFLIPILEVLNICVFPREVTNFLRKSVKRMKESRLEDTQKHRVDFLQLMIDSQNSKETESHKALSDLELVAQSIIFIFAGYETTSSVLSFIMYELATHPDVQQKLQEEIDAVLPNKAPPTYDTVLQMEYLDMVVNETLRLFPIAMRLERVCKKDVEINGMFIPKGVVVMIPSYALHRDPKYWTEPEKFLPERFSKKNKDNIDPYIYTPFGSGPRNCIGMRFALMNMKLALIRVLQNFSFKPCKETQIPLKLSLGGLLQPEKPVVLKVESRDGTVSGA
How it was run: as §1

[4] = test system: CYP1A1-overexpressing HEK293 cells; test: Protection of CYP1A1-overexpressing HEK293 cells from B[a]P toxicity; format: cell-based, human; conditions: compound at 3× IC50 concentration
How it was run: (§2)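 CYP1A1-expressing adherent HEK293 cells exposed to B[a]P at 0.05–100 μM, alone or with test compound. Viability read by MTT and checked by sulforhodamine B. EC50 (B[a]P concentration for 50% viability loss) taken from a dose–response curve of viability versus log B[a]P concentration, averaged over three independent experiments.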

A549 cells = test: FACS cell cycle analysis of A549 lung cancer cells treated with B[a]P; format: cell-based, human; conditions: A549 (p53+); 4l at 3× IC50 before 15 μM B[a]P
How it was run: (§3)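 CYP1A1 expression in the cells confirmed by western blot. Cells preincubated 20 h with test compound, exposed to 15 μM B[a]P for 3 h, then released into fresh medium for 57 h. Cells trypsinised, PBS-washed and fixed 1 h in 70% ethanol at −20 °C. Treated with RNase (0.5 mg/mL) and stained with propidium iodide (50 μg/mL) for 1 h at 4 °C in the dark. Single cells gated; about 10 000 events collected; % G0/G1, S and G2/M reported.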

Calu-1 cells = test: FACS cell cycle analysis of Calu-1 lung cancer cells treated with B[a]P; format: cell-based, human; conditions: Calu-1 (p53-null); 4l at 3× IC50 before 15 μM B[a]P
How it was run: as §3

CYP1A1 [5] = molecular target: T1, CYP1A1; test: CYP1A1 inhibition in yeast microsomes; format: biochemical
How it was run: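 Human CYP1A1 expressed in yeast microsomes (Sacchrosomes). […] IC50 from a four-parameter variable-slope sigmoidal (Hill) fit of uninhibited fraction against inhibitor concentration.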

CYP1A2 [6] = molecular target: T2, CYP1A2; test: CYP1A2 inhibition in Sacchrosomes; format: biochemical
How it was run: (§4)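 Kinetic microplate assay, 15 min reaction, using recombinant human P450s expressed in S. cerevisiae microsomes. Run in 100 mM potassium phosphate pH 7.4 with an NADPH-regenerating system (final: 0.04 units G6PDH, 1.3 mM NADP+, 3.3 mM glucose-6-phosphate, 3.3 mM MgCl2, 50 μM sodium citrate). Reaction started with substrate plus NADPH system. Test compound serially diluted from 20 μM final (CYP2E1: from 10 μM), 0.5% DMSO final. IC50 from Hill fit.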

CYP1B1 [7] = molecular target: T3, CYP1B1; test: CYP1B1 inhibition in Sacchrosomes; format: biochemical
How it was run: as §4

[8] = test system: CYP2A6, CYP2B6, CYP2C8, CYP2C9, CYP2C18, CYP2C19, CYP2D6, CYP2E1, CYP3A4; test: CYP2 and CYP3 subfamily panel inhibition in Sacchrosomes; format: biochemical; conditions: human, pH 7.4
How it was run: as §4

normal HEK293 cells = test: B[a]P toxicity in normal HEK293 cells; format: cell-based; conditions: Homo sapiens, HEK293, read-out: EC50 of B[a]P in normal HEK293 cells
How it was run: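 Adherent HEK293 cells exposed to a concentration series of B[a]P; viability read by MTT assay. EC50 is the B[a]P concentration giving 50% loss of viability, taken from a dose–response curve of viability versus log B[a]P concentration.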

[9] = Protection of CYP1A1-overexpressing HEK293 cells from B[a]P toxicity; format: cell-based, human; conditions: human, CYP1A1-overexpressing HEK293 cells
How it was run: as §2

For `COc1c2c(c(OC)c3occc13)OC(c1ccc(F)c(Br)c1)CC2=O` (stereo not drawn) [4l, 7-(3-Bromo-4-fluorophenyl)-4,9-dimethoxy-6,7-dihydro-5H-furo[3,2-g]chromen-5-one], which IC50 (CYP1A1 [1]) is on record?
The IC50 was 140 ± 40 nM.

What about the “selectivity for CYP1A1 over CYP1B1” value (CYP1A1 [1]) of the same compound?
The value was 170 fold.

And the IC50 (CYP1A2 [2])?
The IC50 was greater than 10000 nM.

And the IC50 (CYP1B1 [3])?
Its IC50 is 23800 ± 1200 nM.

What about the IC50 (CYP2D6) of the same compound?
Its IC50 is greater than 10000 nM.

What about the IC50 (CYP3A4) of the same compound?
Its IC50 is greater than 10000 nM.

What about the “protection from CYP1A1-mediated B[a]P toxicity” value [4] of the same compound?
The value was “completely protected”.

What about the “effect on B[a]P-mediated S-phase block” value (A549 cells) of the same compound?
The value was “restored into the cell cycle; also recorded: preponderantly released from the block; also recorded: prevented manifestation of B[a]P-mediated S-phase block”.

What about the “effect on B[a]P-mediated S-phase block” value (Calu-1 cells) of the same compound?
Its value is “restored into the cell cycle; also recorded: preponderantly released from the block; also recorded: prevented manifestation of B[a]P-mediated S-phase block”.

For `COc1c(C(=O)C=Cc2ccsc2)c(O)c(OC)c2occc12` [3r, 1-(6-Hydroxy-4,7-dimethoxybenzofuran-5-yl)-3-(thiophen-3-yl)prop-2-en-1-one], which IC50 (CYP1A1 [5]) is on record?
Its IC50 is 280 ± 30 nM.

What about the IC50 (CYP1A2 [6]) of the same compound?
The IC50 was 4200 ± 800 nM.

What about the IC50 (CYP1B1 [7]) of the same compound?
Its IC50 is 780 ± 40 nM.

And the IC50 at 15 min [8]?
Its IC50 at 15 min is greater than 20000 nM.

With `COc1c(C(=O)C=Cc2cccnc2)c(O)c(OC)c2occc12` [3g, 1-(6-Hydroxy-4,7-dimethoxybenzofuran-5-yl)-3-(pyridin-3-yl)prop-2-en-1-one] as the compound, how does the IC50 (CYP1A1 [5]) read?
The IC50 was 340 ± 30 nM.

What about the inhibition at 10 µM (CYP1A1 [5]; human, % inhibition of CYP1A1 at 10 μM (Mean ± SD) Sacchrosomes, 10 μM, Sacchrosomes) of the same compound?
Its inhibition at 10 µM is 97%.

And the IC50 (CYP1A1 [1])?
The IC50 was 470 nM.

And the inhibition at 10 µM (CYP1A1 [1])?
The inhibition at 10 µM was 99%.

What about the IC50 (CYP1A2 [6]) of the same compound?
Its IC50 is 170 ± 20 nM.

What about the IC50 (CYP1B1 [7]) of the same compound?
The IC50 was 660 ± 40 nM.

What about the IC50 at 15 min [8] of the same compound?
Its IC50 at 15 min is greater than 20000 nM.

And the IC50 (CYP1B1 [3])?
The IC50 was 270 nM.

And the “protection from CYP1A1-mediated B[a]P toxicity” value [4]?
The value was “completely protected”.

With `COc1c2c(c(OC)c3occc13)OC(c1ccccc1)CC2=O` (stereo not drawn) [4a, 4,9-Dimethoxy-7-phenyl-6,7-dihydro-5H-furo[3,2-g]chromen-5-one] as the compound, how does the IC50 (CYP1A1 [1]) read?
Its IC50 is 1840 ± 140 nM.

What about the inhibition at 10 µM (CYP1A1 [1]) of the same compound?
Its inhibition at 10 µM is 87%.

What about the IC50 (CYP1A2 [2]) of the same compound?
Its IC50 is greater than 10000 nM.

And the IC50 (CYP1B1 [3])?
Its IC50 is 566 ± 80 nM.

What about the IC50 (CYP2D6) of the same compound?
The IC50 was greater than 10000 nM.

What about the IC50 (CYP3A4) of the same compound?
Its IC50 is greater than 10000 nM.

Which IC50 (CYP1A1 [1]) does the source give for `COc1c2c(c(OC)c3occc13)OC(c1cccnc1)CC2=O` (stereo not drawn) [4e, 4,9-Dimethoxy-7-(pyridin-3-yl)-6,7-dihydro-5H-furo[3,2-g]chromen-5-one] here?
The IC50 was 450 ± 60 nM.

And the “selectivity for CYP1A1 over CYP1B1” value (CYP1A1 [1])?
The value was 9.2 fold.

What about the IC50 (CYP1A2 [2]) of the same compound?
Its IC50 is greater than 10000 nM.

What about the IC50 (CYP1B1 [3]) of the same compound?
The IC50 was 4160 ± 250 nM.

What about the IC50 (CYP2D6) of the same compound?
Its IC50 is greater than 10000 nM.

What about the IC50 (CYP3A4) of the same compound?
The IC50 was greater than 10000 nM.

With `c1ccc2c(c1)cc1ccc3cccc4ccc2c1c34` [B[a]P, benzo[a]pyrene, reference compound] as the compound, how does the EC50 (normal HEK293 cells) read?
Its EC50 is 14000 nM.

And the EC50 [9]?
The EC50 was 1400 nM.
